According to ChEMBL document CHEMBL1156729, “Novel synthesis and pharmacological evaluation as alpha2-adrenoceptor ligands of O-phenylisouronium salts” (Bioorg Med Chem, 2008):

Assay: Displacement of [3H]RX821002 from alpha2 adrenoceptor in human prefrontal cortex neural membrane
Assay type: tissue-based
Method in brief: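 Postmortem human PFC P2 membranes (homogenized in 5 mM Tris–HCl pH 7.4, 1 mM MgCl2, 0.25 M sucrose; stored at −70 °C) incubated in 50 mM Tris–HCl pH 7.5 with 1 nM [3H]RX821002 and competitor (10 concentrations) 30 min at 25 °C. Bound ligand separated by GF/C filtration and counted by scintillation. Non-specific binding with 10^-5 M adrenaline. Ki by one-site nonlinear regression, expressed as pKi.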

Row | Structure (SMILES) | pKi
1 | N=C(N)Oc1ccc(Oc2ccc(O)cc2)cc1 | 4.49
2 | N=C(N)Oc1ccc2c(c1)CCC2 | 5.27
3 | N=C(N)Oc1ccc(Sc2ccc(OC(=N)N)cc2)cc1 | 5.1
4 | N=C(N)Oc1ccc(Cc2ccc(OC(=N)N)cc2)cc1 | 5.4
5 | N=C(N)Oc1ccc(Sc2ccc(O)cc2)cc1 | 4.94
6 | N=C(N)Oc1ccc(Cc2ccc(O)cc2)cc1 | 4.98
7 | COC1(C2=NCCN2)COc2ccccc2O1 (stereo unspecified) | 9.04

The next lines start with the values.

Row | pKi | Structure (SMILES)
8 | 4.72 | N=C(N)Oc1ccc(Oc2ccc(OC(=N)N)cc2)cc1
9 | 5.35 | N=C(N)Oc1ccc2c(c1)CCCC2
10 | 5.09 | Cc1ccc(OC(=N)N)cc1
11 | 7.11 | N=C(N)Nc1ccc2c(c1)CCCC2
